High-throughput results as filed in PubChem.
RAM network inh – inhibitors of the yeast RAM network; inhibition, % at 50 µM; S. cerevisiae dse1pr::URA3 reporter, 5-FOA growth OD615, 2 d; analog-sensitive cbk1-as2 kinase mutant strain; 190,000 tested, 1.8% active;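 active = inhibition above a set limit, 3 SD over mean compound inhibition, cut at about 8.4% in these data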;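 note: 0% = DMSO-only wells with no growth and 100% = 10 µM 1-NA-PP1 full growth; inhibition rescues growth on 5-FOA so higher OD means more RAM inhibition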
b-catenin transl – alters nuclear translocation of beta-catenin in HeLa cells. nuclear translocation activity, % at 5 µM. immunofluorescence imaging. 190,000 tested, 0.3% active. AID 1665;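 active = nuclear translocation activity above 50% at 5 µM, with a well cell count of 50 or more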;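 note: per-cell ratio of nuclear to cytoplasmic median beta-catenin stain intensity; plate controls were DMSO negative control for no effect and GSK-3 inhibitor IX positive control for full effect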
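Signal – beta-catenin immunofluorescence imaging with DAPI · Test system – human HeLa cell line · Dosing – 5 µM primary single dose, 0.1% DMSO, 0.02–20 µM confirmation series · Measure – % activation, nuclear-to-cytoplasmic median beta-catenin signal ratio per cell · Incubation – 24 h compound exposure at 37°C, 5% CO2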
Yeast lifespan up – extends the lifespan of yeast. 130,000 tested, 0.68% active. inhibition of the nicotinamide effect, % at 10 µM. AID 775. S. cerevisiae growth with nicotinamide, OD615; deaD strain in restrictive glucose medium;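 active = inhibition above a set limit, placed 3 SD over the median of all compounds, cut at about 26% in these data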;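 note: 0% = nicotinamide-treated wells and 100% = cells grown without nicotinamide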
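System: DeaD-strain S. cerevisiae / Buffer or medium: CSMM-D, restrictive glucose (dextrose) synthetic minimal medium / Probe or stimulus: nicotinamide, 1.5 mM, co-present with compound / Compound: one concentration, 10 µM, DMSO 0.25% / Incubation: 48 h compound exposure at 30 °C, humidified / Technique: optical density (absorbance) at 615 nm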
MT stabilize HCS – microtubule stabilization, imaging screen | HeLa tubulin immunostaining HCS, 24 h; share of cells brighter than vehicle mean+2SD | 200,000 tested, 0.83% active | % tubulin-high responders, % at 10 µM | AID 2205;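 active = plate Z-score above 3 for both tubulin-high and condensed-nucleus cell shares, with cell loss under 80%, at 10 µM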;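 note: anti alpha tubulin signal scored within the nucleus-defined area of each cell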
Yeast growth inh – chemicals that inhibit yeast BB579 growth in restrictive medium (lifespan-shortening candidates); 140,000 tested, 0.51% active; inhibition, % at 10 µM; S. cerevisiae BB579 growth, OD615, 48 h;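 active = inhibition above a set limit, 3 SD over the mean compound inhibition, cut at about 44% in these data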
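Material: Saccharomyces cerevisiae DeaD strain BB579, replicative lifespan model yeast; buffer or medium: CSMM-D restrictive synthetic medium containing dextrose (glucose); compound: 10 µM single dose, DMSO 0.25%; timing: 48 h compound exposure at 30 °C after 4 h preincubation; signal: turbidity as optical density at 615 nm; benchmarks: positive control amphotericin B 10 µg/mL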
HMGR II inh – inhibitors of class II HMG-CoA reductase from Enterococcus faecalis | purified E. faecalis HMGR, NADPH absorbance 340 nm kinetic | inhibition, % at 10 µM | 190,000 tested, 0.41% active | AID 1066;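 active = inhibition above a set limit, the median over all tested compounds plus 3 SD, cut at about 9.5% in these data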;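 note: enzyme runs in reverse so mevalonate oxidation gives rising NADPH absorbance; 0% = complete reaction with DMSO and 100% = background rate lacking mevalonate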
RAM 5-FOA – RAM network inhibition, efflux-deficient strain | 1,200 tested, under 10 active | AID 1305 | shares compounds with RAM network inh | max inhibition, % | S. cerevisiae efflux-deficient reporter strain, 5-FOA growth OD615, 2 days; call rule not given here;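 note: plate controls were vehicle for no effect and reference inhibitor for full effect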
An asterisk follows results filed as active; · = no result shown. Compounds with a hit are over-represented: about 3.5% of the library has one in this group of screens.

SMILES	RAM network inh	b-catenin transl	Yeast lifespan up	MT stabilize HCS	Yeast growth inh	HMGR II inh	others
O=C(CCN1C(=O)/C(=C/c2ccc(F)cc2)SC1=S)NNC(=O)c1cccnc1	2	·	-2	5	-27	-2
CCCC(=O)C1=C(O)C(C(=O)OC)C(C)(C)CC1=Nc1cccc2ccccc12 (stereo not drawn)	12*	-3	·	4	-2	0	RAM 5-FOA=4
COc1ccc(-n2c(SCC(=O)Nc3ccc(Br)cc3)nc(O)cc2=O)cc1	·	-1	·	·	·	·
Cc1cc([N+](=O)[O-])nn1CC(=O)NCc1nc2ccccc2[nH]1	-1	-2	·	2	·	-6
COC(=O)c1sccc1-c1ccc(/C=N/OCc2c(Cl)cccc2Cl)o1	18*	·	-1	5	-37	0	RAM 5-FOA=3
CN(C)c1nc(Cl)nc(N(C#N)CCOc2ccccc2)n1	4	-1	·	3	·	-5
COc1ccccc1CNS(=O)(=O)N(C)C	0	0	·	1	·	-1
Cn1nc(C(F)(F)F)c(/C=N/OC(=O)c2ccccc2)c1SCc1ccccc1Cl	12*	-2	6	3	-28	-6	RAM 5-FOA=2
O=C(Nc1ccccc1)C1=C[C@@H](C2CCCCC2)C[C@@H](OCc2ccc(CO)cc2)O1	12*	2	·	1	·	-5	RAM 5-FOA=5
N#Cc1ccsc1NC(=O)COC(=O)CCCSc1nc2ccccc2s1	15*	1	-13	7	-53	-2	RAM 5-FOA=3
COc1ccc(CC(=O)NNC(=S)NCC2CC2)cc1OC	·	1	·	·	·	·
O=C(O)c1cccc(-n2cccc2/C=C2/NC(=O)N(c3cccc(Cl)c3)C2=O)c1	·	-1	·	·	·	·
C=CCn1c(COc2ccccc2)nnc1SCC(=O)Nc1ccc2c(c1)OCCO2	4	-1	-2	3	-16	-4
CCOC(=O)CC(=O)CSc1nc(-c2ccc3c(c2)OCO3)cc(C(F)(F)F)c1C#N	7	0	5	2	-31	-4
CC(C)OC(=O)/C(C#N)=C/c1cn(Cc2ccccc2)c2ccccc12	16*	-2	-1	2	-46	-2	RAM 5-FOA=6
Cn1c(=O)c([N+](=O)[O-])c(-n2cnc3ccccc32)c2ccccc21	·	0	·	·	·	·
Cc1ccc(C(=O)/C=C/c2ccc(-c3ccccc3[N+](=O)[O-])o2)cc1	15*	0	-1	2	-13	4	RAM 5-FOA=3
CCOC(=O)CCCSc1nnc(CCCCCN2C(=O)c3cccc4cccc(c34)C2=O)o1	14*	-1	5	5	-37	0	RAM 5-FOA=3
O=C1c2ccccc2NC(c2cccc(O)c2)N1NS(=O)(=O)c1ccccc1 (stereo not drawn)	1	2	·	2	·	-9
COC(=O)Nc1ccc(S(=O)(=O)N2CCCCC2C(=O)O)cc1 (stereo not drawn)	7	-3	·	3	·	-8
CCCCC(NC(C)=O)c1nc2ccccc2n1CCC (stereo not drawn)	1	-1	-5	4	-20	-2
CC(=O)NCCn1c(SCc2cccc([N+](=O)[O-])c2)nc2ccccc2c1=O	12*	-1	·	3	·	0	RAM 5-FOA=3
Cc1nn(CCc2nn[nH]n2)c2nc(-c3ccc(C4CCCCC4)cc3)cc(C(F)(F)F)c12	15*	17	·	6	·	0	RAM 5-FOA=8
CC(NCC1(N2CCOCC2)CCCCC1)C(=O)Nc1ccc(Cl)cc1Cl (stereo not drawn)	0	-2	·	1	·	0
CN(C)S(=O)(=O)c1cccc(NC(=O)COC(=O)CNC(=O)c2cccc([N+](=O)[O-])c2)c1	·	-2	·	·	·	·
SMILES	RAM network inh	b-catenin transl	Yeast lifespan up	MT stabilize HCS	Yeast growth inh	HMGR II inh	others
O=C(O)c1cc2c(ccc3ccccc32)oc1=O	-1	-3	-11	2	67*	-1
O=C1NC(SCCCF)=N/C1=C/c1ccc(-n2cncn2)cc1	·	0	·	·	·	·
O=S(=O)(Nc1nc2ccccc2nc1Cl)c1ccc(F)cc1	·	0	·	·	·	·
N#CCCn1cc(/C=N/N=C2\NC(=O)C(CC(=O)O)S2)c(-c2ccc(F)cc2)n1 (stereo not drawn)	·	2	·	·	·	·
COc1ccccc1-c1c(-c2ccc(OCC(=O)NN)cc2O)n[nH]c1C(F)(F)F	2	0	2	1	-34	-7
Cc1cc(C)cc(NC(=S)NCCSc2ccc(Cl)cc2)c1	13*	-6	-5	3	1	-4	RAM 5-FOA=7
CC(C)OCCCNC(=O)c1c(N)n(/N=C/c2ccccn2)c2nc3ccccc3nc12	12*	2	-10	4	-13	-5	RAM 5-FOA=8
O=C(N=Nc1c(O)n(C2OC(=O)c3ccccc32)c2ccccc12)c1ccc(O)cc1 (stereo not drawn)	12*	0	-3	2	-35	-7	RAM 5-FOA=4
COc1cc(/C=C/C(=O)OCC(=O)Nc2ccccc2Sc2ccc(Cl)cc2)ccc1O	15*	0	-2	3	-39	-4	RAM 5-FOA=4
COc1ccc(CN2CCN(CCc3ccccc3)C(CCO)C2)cc1Cn1cncn1 (stereo not drawn)	-1	-1	·	2	·	-2
CCOC(=O)Nc1sc2c(c1C#N)CCCC2	1	·	-13	2	-5	0
COc1ccc(OC)c(Cc2nnc(CCC(=O)NCc3ccsc3)o2)c1	0	1	·	·	·	9.7*
COC(=O)[C@@H]1CC[C@H](C)[C@@H](c2ccc(C)cc2)N1C(=O)c1ccc(/C=N/OC[C@@H](O)COCc2ccco2)cc1	15*	·	5	3	-26	2	RAM 5-FOA=2
CCCOC(=O)c1cccc(Nc2nc(-c3cccnc3)nc3ccccc23)c1	0	0	-6	3	-47	2
CNC(=O)c1cc(NC(=O)CCn2nc(-c3ccc(C)cc3)c3ccccc3c2=O)ccc1OC	·	1	·	·	·	·
O=C(/C=C/c1ccc(Cl)cc1Cl)NCCSCc1ccccc1	16*	0	-2	2	-38	-3	RAM 5-FOA=4
O=C(C(Sc1ccccc1)c1ccccc1)N1CCN(c2ccccc2F)CC1 (stereo not drawn)	14*	-4	0	0	-62	-9	RAM 5-FOA=1
CN(C)c1ccnc2sc3c(SCc4ccc(Cl)cc4)ncnc3c12	19*	0	7	2	-14	-2	RAM 5-FOA=6
CC(=O)Nc1cccc(N=NN2CCCCC2)c1	1	0	·	2	·	-3
Cc1ccc2[nH]c(=O)cc(C(=O)OCC(=O)c3ccccc3)c2c1	15*	·	-3	3	-22	-6	RAM 5-FOA=1
N=C1/C(=C\c2coc3ccccc3c2=O)C(=O)N=C2SC(c3ccncc3)=NN12	·	-1	·	·	·	·
Cc1cc(C)c(S(=O)(=O)Nc2ccc3c(c2)CCC3)c(C)c1	13*	16	11	14*	-20	-5	RAM 5-FOA=3
CCC/C=C(\CCC)C(NS(=O)(=O)c1cccc2cccnc12)c1ccc(C(=O)OC)cc1 (stereo not drawn)	13*	·	7	3	-20	4	RAM 5-FOA=4
O=C(OC(C(=O)Nc1cccc(C(F)(F)F)c1)c1ccccc1)C1CCCCC1 (stereo not drawn)	14*	2	0	2	-31	-1	RAM 5-FOA=2
CCOC(=O)c1c(-c2ncc(C(F)(F)F)cc2Cl)noc1C	1	-4	·	3	·	3
CC(C(=O)NCC1CCCO1)n1cc([N+](=O)[O-])cn1 (stereo not drawn)	1	-1	·	1	·	3
OC(COCC(F)(F)C(F)(F)C(F)(F)C(F)F)Cn1c2ccc(Cl)cc2c2cc(Cl)ccc21 (stereo not drawn)	18*	0	-1	20	-33	-1	RAM 5-FOA=2
CNS(=O)(=O)c1ccc(C)cc1	2	·	-8	2	-11	3
